Assay results taken from ChEMBL document CHEMBL5131497, “Design, Synthesis, and Characterization of TNP-2198, a Dual-Targeted Rifamycin-Nitroimidazole Conjugate with Potent Activity against Microaerophilic and Anaerobic Bacterial Pathogens” (J Med Chem, 2022).
Values after ≈ are worked out from the molar mass of the structure shown.

Tests used:
[1] = Drug distribution in Sprague-Dawley rat gums measured at 6 hrs; format: ADME, tissue-based, Gingiva; details: read-out: Ct
How it was run: (§1)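 Sprague–Dawley rats were dosed with TNP-2198. Concentrations were measured in plasma (ng/mL) and in tissues or contents (ng/g) at 0.5, 2, 6, 12 and 24 h after dosing. Values below the limit of quantification are reported as BLOQ.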

[2] = Drug distribution in Sprague-Dawley rat plasma measured at 6 hrs; format: ADME, cell-free; how it was run: as §1
[3] = Drug distribution in Sprague-Dawley rat vaginal tissue measured at 24 hrs; format: ADME, tissue-based, Vagina; details: in vivo, BLD = below limit of detection; how it was run: as §1
Prevotella disiens = assay: Antibacterial activity against Prevotella disiens MMX 3446; format: functional
Clostridioides difficile [4] = assay: Resistance development in Clostridioides difficile MMX 4381 assessed as mutation prevention concentration using at 1.90 x 10^8 CFU inoculum; format: functional; details: dose 0.5 µg/ml
Clostridioides difficile [5] = assay: Antibacterial activity against Clostridioides difficile BAA 1382; format: functional
Helicobacter pylori [6] = assay: Resistance development in Helicobacter pylori MMX 3719 assessed as spontaneous resistance frequency using at 1.90 x 10^8 CFU inoculum at 1 ug/ml; format: functional; details: dose 1 µg/ml
How it was run: (§2)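 H. pylori MMX 3719 exposed to 0.5, 1, 2 and 4 µg/mL drug with an inoculum of 1.90×10^8 CFU at each level. Two independent tests were run, and resistant colonies were counted and averaged. A spontaneous resistance frequency was reported for each concentration, and the MPC was taken across the concentrations tested.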

[7] = Drug distribution in Sprague-Dawley rat vaginal secretion measured at 24 hrs; format: ADME, tissue-based, Vaginal fluid; details: female, read-out: Ct; how it was run: as §1
Gardnerella vaginalis [8] = assay: Antibacterial activity against Gardnerella vaginalis clinical isolate China; format: functional
Bacteroides fragilis = assay: Antibacterial activity against metronidazole-resistant Bacteroides fragilis MMX 3387; format: functional
[9] = Drug distribution in Sprague-Dawley rat ascites fluid measured at 2 hrs; format: ADME, tissue-based, Ascitic fluid; details: read-out: Ct; how it was run: as §1
[10] = Drug distribution in Sprague-Dawley rat plasma measured at 12 hrs; format: ADME, cell-free; how it was run: as §1
[11] = Oral bioavailability in C57BL/6 mouse at 20 mg/kg; format: ADME, organism-based; details: in vivo
Bacteroides ovatus = assay: Antibacterial activity against metronidazole-resistant Bacteroides ovatus MMX 3504; format: functional
Peptostreptococcus sp. = assay: Antibacterial activity against Peptostreptococcus magnus ATCC 14956; format: functional
Clostridioides difficile [12] = assay: Resistance development in Clostridioides difficile MMX 4381 assessed as spontaneous resistance frequency using at 1.23 x 10^9 CFU inoculum at 0.5 ug/ml; format: functional; details: dose 0.5 µg/ml
[13] = Drug distribution in Sprague-Dawley rat large intestine tissue measured at 2 hrs; format: ADME, tissue-based; details: read-out: Ct; how it was run: as §1
Gardnerella vaginalis [14] = assay: Antibacterial activity against Gardnerella vaginalis ATCC 14018; format: functional
[15] = Half life in Beagle dog at 25 mg/kg, po; format: ADME, organism-based, Canis lupus familiaris; details: in vivo
How it was run: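 Single-dose PK of TNP-2198 was run in C57BL/6 mice (IV 5 mg/kg; PO 20 mg/kg) and beagle dogs (IV 5 mg/kg; PO 25 mg/kg). Terminal half-life (h) was derived from plasma profiles, together with Tmax, Vdss, CL, AUC and oral bioavailability.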

Clostridioides difficile [16] = assay: Antibacterial activity against rifampicin-resistant Clostridium difficile MMX 3587; format: functional
[17] = Drug distribution in Sprague-Dawley rat plasma measured at 24 hrs; format: ADME, cell-free; details: BLD = below limit of detection; how it was run: as §1
[18] = AUC in Sprague-Dawley rat at 50 mg/kg, po; format: ADME, organism-based; set-up: dose 50 mg/kg, route po; details: in vivo
How it was run: (§3)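 Plasma PK after single intravenous or oral dosing. Mice C57BL/6 at 5 mg/kg IV or 20 mg/kg PO; Sprague–Dawley rats at 10 mg/kg IV or 50 mg/kg PO; beagle dogs at 5 mg/kg IV or 25 mg/kg PO. AUC reported in ng·h/mL. Clearance from the IV arms in mL/min·kg.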

[19] = Drug distribution in Sprague-Dawley rat large intestine content measured at 0.5 hrs; format: ADME, tissue-based; details: read-out: Ct; how it was run: as §1
[20] = tested on: Porphyromonas asaccharolytica; assay: Antibacterial activity against metronidazole-resistant Prevotella asaccharolytica MMX 3552; format: functional
[21] = AUC in Beagle dog at 25 mg/kg, po; format: ADME, organism-based, Canis lupus familiaris; set-up: dose 25 mg/kg, route po; details: in vivo; how it was run: as §3
[22] = Drug distribution in Sprague-Dawley rat stomach content measured at 12 hrs; format: ADME, tissue-based; details: read-out: Ct; how it was run: as §1
[23] = Drug distribution in Sprague-Dawley rat stomach tissue measured at 0.5 hrs; format: ADME, tissue-based; details: read-out: Ct; how it was run: as §1
Helicobacter pylori [24] = assay: Antibacterial activity against metronidazole-resistant Helicobacter pylori CB1573 harboring rdxAR16S mutant measured after 5 days by agar dilution method; format: functional; details: CB1573, 120 h, time 5 day
How it was run: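 Agar dilution per CLSI. Wild-type ATCC 700392 (CB1531) and its derivatives carry defined resistance determinants. Drugs, alone or in 1:1 molar mixtures, were diluted 2-fold from 100× stocks into Mueller–Hinton agar with aged (≥2 weeks) sheep blood (5% v/v). MIC read after 5 days at 35 °C under microaerobic conditions from a campylobacter gas-generating system.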

[25] = AUC in Beagle dog at 5 mg/kg, iv; format: ADME, organism-based, Canis lupus familiaris; set-up: dose 5 mg/kg, route iv; details: in vivo; how it was run: as §3
Helicobacter pylori [26] = assay: Antibacterial activity against Helicobacter pylori infected in C57/BL6 mouse assessed as bacterial load in stomach at 15 mg/kg administered twice daily via oral gavage starting from 7 days post inoculation and administered for 7 days (reference value: 5.25 log10CFU); format: functional; details: time 7 day
[27] = Drug distribution in Sprague-Dawley rat brain measured at 24 hrs; format: ADME, tissue-based; details: in vivo, BLD = below limit of detection; how it was run: as §1
Prevotella bivia = assay: Antibacterial activity against Prevotella bivia ATCC 29303/MMX 5718; format: functional
[28] = Drug distribution in Sprague-Dawley rat brain measured at 6 hrs; format: ADME, tissue-based; details: read-out: Ct; how it was run: as §1
[29] = Half life in C57BL/6 mouse at 5 mg/kg, iv; format: ADME, organism-based; details: in vivo
[30] = Oral bioavailability in Beagle dog at 25 mg/kg; format: ADME, organism-based, Canis lupus familiaris; details: in vivo
Gardnerella vaginalis [31] = assay: Resistance development in Gardnerella vaginalis MMX 5973 assessed as spontaneous resistance frequency using at 4.50 x 10^8 CFU inoculum at 2 ug/ml; format: functional; details: dose 2 µg/ml
How it was run: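 Resistant colonies were counted at each drug concentration in two separate tests (test 1, test 2) and averaged. The spontaneous resistance frequency was taken from the mean colony count relative to the inoculum plated. Drug levels tested were 0.5, 1, 2 and 4 µg/mL, and a mutation prevention concentration (MPC) was also reported.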

Helicobacter pylori [32] = assay: Resistance development in Helicobacter pylori MMX 3719 assessed as spontaneous resistance frequency using at 1.90 x 10^8 CFU inoculum at 2 ug/ml; format: functional; details: dose 2 µg/ml; how it was run: as §2
[33] = Clearance in Sprague-Dawley rat at 10 mg/kg, iv; format: ADME, organism-based; details: in vivo; how it was run: as §3
[34] = Drug distribution in Sprague-Dawley rat gums measured at 12 hrs; format: ADME, tissue-based, Gingiva; details: read-out: Ct; how it was run: as §1
[35] = Clearance in Beagle dog at 5 mg/kg, iv; format: ADME, organism-based, Canis lupus familiaris; details: in vivo; how it was run: as §3
Gardnerella vaginalis [36] = assay: Antibacterial activity against Gardnerella vaginalis ATCC 49145; format: functional
Clostridioides difficile [37] = assay: Antibacterial activity against Clostridioides difficile CB1921 ATCC BAA1382 measured after 3 days; format: functional; details: CB1921 ATCC BAA1382, 72 h, time 3 day
[38] = Drug distribution in Sprague-Dawley rat large intestine tissue measured at 24 hrs; format: ADME, tissue-based; details: read-out: Ct; how it was run: as §1
[39] = Tmax in Sprague-Dawley rat at 50 mg/kg, po; format: ADME, organism-based; details: in vivo

## CO[C@H]1/C=C/O[C@@]2(C)Oc3c(C)c(O)c4c(c3C2=O)C2=NC3(CCN(CCn5c([N+](=O)[O-])cnc5C)CC3)NC2=C(NC(=O)/C(C)=C\C=C\[C@H](C)[C@H](O)[C@@H](C)[C@@H](O)[C@@H](C)[C@H](OC(C)=O)[C@@H]1C)C4=O [RIFASUTENIZOL]
[1]
  concentration at 6 h: 3660 ng/g
[2]
  concentration at 6 h: 1440 ng/mL
[3]
  Ct: Bld
Prevotella disiens
  MIC: 15 ng/mL (≈ 15.9 nM)
Clostridioides difficile [4]
  Activity: 1 µg/mL
Clostridioides difficile [5]
  MIC: 0.25 ng/mL (≈ 0.265 nM)
Helicobacter pylori [6]
  Activity: <5 10^-9No_unit
[7]
  concentration at 24 h: 54.6 ng/g
Gardnerella vaginalis [8]
  MIC: ≤ 4 ng/mL
  MIC90: 60 ng/mL (≈ 63.6 nM)
Bacteroides fragilis
  MIC: 15 ng/mL (≈ 15.9 nM)
[9]
  concentration at 2 h: 5270 ng/g
[10]
  concentration at 12 h: 4.33 ng/mL
[11]
  bioavailability: 20%
Bacteroides ovatus
  MIC: 120 ng/mL (≈ 127 nM)
Peptostreptococcus sp.
  MIC: 0.5 ng/mL (≈ 0.53 nM)
Clostridioides difficile [12]
  Activity: 8 10^-9No_unit
[13]
  concentration at 2 h: 8410 ng/g
Gardnerella vaginalis [14]
  MIC: 4 ng/mL (≈ 4.24 nM)
[15]
  half-life: 3.4 h
Clostridioides difficile [16]
  MIC: 250 ng/mL (≈ 265 nM)
[17]
  Cp: Bld
[18]
  AUC: 15400 ng·h/mL
[19]
  concentration at 0.5 h: 1480 ng/g
[20]
  MIC: 8 ng/mL (≈ 8.47 nM)
[21]
  AUC: 14800 ng·h/mL
[22]
  concentration at 12 h: 138 ng/g
[23]
  concentration at 0.5 h: 113000 ng/g
Helicobacter pylori [24]
  MIC: ≤ 2 ng/mL
[25]
  AUC: 4530 ng·h/mL
Helicobacter pylori [26]
  Activity: 1.94 log10CFU
[27]
  Ct: Bld
Prevotella bivia
  MIC: 15 ng/mL (≈ 15.9 nM)
[28]
  concentration at 6 h: 156 ng/g
[29]
  half-life: 0.8 h
[30]
  bioavailability: 65%
Gardnerella vaginalis [31]
  Activity: <2 10^-9No_unit
Helicobacter pylori [32]
  Activity: <5 10^-9No_unit
[33]
  clearance: 26 mL/min/kg
[34]
  concentration at 12 h: 115 ng/g
[35]
  clearance: 20 mL/min/kg
Gardnerella vaginalis [36]
  MIC: 4 ng/mL (≈ 4.24 nM)
Clostridioides difficile [37]
  MIC: ≤ 2 ng/mL
[38]
  concentration at 24 h: 7.26 ng/g
[39]
  Tmax: 1.8 h
